26 compounds from ChEMBL document CHEMBL1138502, “Discovery and biological evaluation of novel cyanoguanidine P2X(7) antagonists with analgesic activity in a rat model of neuropathic pain” (J Med Chem, 2009) can be followed below.

In assay [1] the target is T1, P2X purinoceptor 7 (Homo sapiens, UniProt Q99572).
T1 sequence (Q99572 whole entry): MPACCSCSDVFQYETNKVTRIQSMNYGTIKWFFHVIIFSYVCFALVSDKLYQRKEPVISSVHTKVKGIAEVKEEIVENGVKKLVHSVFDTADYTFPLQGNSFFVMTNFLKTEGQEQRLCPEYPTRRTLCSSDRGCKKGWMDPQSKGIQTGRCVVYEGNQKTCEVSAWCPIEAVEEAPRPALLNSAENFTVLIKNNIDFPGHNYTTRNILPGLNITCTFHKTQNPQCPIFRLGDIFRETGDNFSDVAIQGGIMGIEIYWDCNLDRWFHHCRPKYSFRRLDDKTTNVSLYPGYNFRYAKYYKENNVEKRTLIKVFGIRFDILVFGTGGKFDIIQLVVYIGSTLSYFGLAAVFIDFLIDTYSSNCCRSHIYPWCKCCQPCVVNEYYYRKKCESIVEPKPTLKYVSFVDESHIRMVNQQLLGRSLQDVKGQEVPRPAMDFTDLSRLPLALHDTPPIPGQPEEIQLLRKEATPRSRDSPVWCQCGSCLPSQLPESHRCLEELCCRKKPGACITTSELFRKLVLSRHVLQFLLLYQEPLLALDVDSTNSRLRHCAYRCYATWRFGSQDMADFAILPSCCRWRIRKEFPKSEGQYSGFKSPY
In words: Antagonist activity at human cloned P2X7 receptor expressed in HEK293 cells assessed as inhibition of calcium flux by FLIPR assay. The format is functional, cell-based. The procedure, abridged: (§1)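 Calcium influx read on a fluorometric imaging plate reader with Fluo-4 as the calcium-sensing dye. The P2X7 agonist was benzoylbenzoic ATP (BzATP). pIC50 values are the mean of two experiments unless otherwise indicated; some values are the mean of more than two experiments, with standard deviation shown.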
(A change in cytosolic calcium serves as a functional read-out for many receptors and channels.)

Assay [2] deals with T2, P2X purinoceptor 7 (Rattus norvegicus, UniProt Q64663).
T2 sequence (Q64663 whole entry): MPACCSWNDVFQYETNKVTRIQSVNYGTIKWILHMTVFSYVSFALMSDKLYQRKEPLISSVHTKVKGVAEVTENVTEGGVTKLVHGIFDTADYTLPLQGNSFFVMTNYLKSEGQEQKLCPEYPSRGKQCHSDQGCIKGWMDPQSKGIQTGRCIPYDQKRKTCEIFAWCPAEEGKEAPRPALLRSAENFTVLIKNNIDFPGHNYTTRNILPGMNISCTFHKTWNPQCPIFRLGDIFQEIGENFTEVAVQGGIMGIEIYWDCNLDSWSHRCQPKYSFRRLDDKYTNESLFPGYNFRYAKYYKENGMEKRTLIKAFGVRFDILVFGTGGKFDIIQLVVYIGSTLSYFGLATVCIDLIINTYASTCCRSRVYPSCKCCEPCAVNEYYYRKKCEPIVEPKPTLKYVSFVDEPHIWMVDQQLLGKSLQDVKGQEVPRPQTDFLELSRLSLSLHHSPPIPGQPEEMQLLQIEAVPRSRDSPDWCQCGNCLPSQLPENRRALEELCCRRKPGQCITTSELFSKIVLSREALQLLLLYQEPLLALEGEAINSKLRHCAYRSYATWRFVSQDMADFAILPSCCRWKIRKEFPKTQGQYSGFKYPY
In words: Antagonist activity at rat cloned P2X7 receptor expressed in HEK293 cells assessed as inhibition of calcium flux by FLIPR assay. The format is functional, cell-based. In outline:
as §1

The IC50 is the concentration that inhibits the measured activity by half. As for `CC(C)(C)C(NC(=O)Cc1cccc2ccccc12)NC(=NC#N)Nc1cccc2ncccc12` (configuration not stated), the IC50 in assay [1] and in assay [2] was 31.6 nM in each case.

On to `COc1ccc(CC(=O)NC(N=C(NC#N)Nc2cc(F)cc(F)c2)C(C)(C)C)cc1OC` (configuration not stated), for which the IC50 in assay [1] was 398 nM; in assay [2] it was 316 nM.

For `COc1cc(OC)cc(C(=O)NC(NC(=NC#N)Nc2cccnc2OC)C(C)(Cl)Cl)c1` (configuration not stated), the IC50 was 50.1 nM in assay [1] and 20 nM in assay [2].

`COc1ccc(CC(=O)NC(N=C(NC#N)Nc2cccc(C)c2)C(C)(C)C)cc1OC` (configuration not stated): the results for the IC50 in assay [1] and in assay [2] were 1000 nM and 39.8 nM, respectively.

`COc1ccc(CC(=O)NC(NC(=NC#N)Nc2cccnc2OC)C(C)(C)C)cc1OC` (configuration not stated): the IC50 in assay [1] is 100 nM; in assay [2], 39.8 nM.

As to `COc1ccc(CC(=O)NC(N/C(=N/C#N)Nc2cc(F)ccc2F)C(C)(C)C)cc1OC` (configuration not stated), the IC50 was 100 nM in assay [1] and 20 nM in assay [2].

For the compound `Cc1ccccc1N/C(=N\C#N)NC(NC(=O)Cc1ccccc1)C(C)(C)C` (configuration not stated), the IC50 was 31600 nM in assay [1] and 316 nM in assay [2].

Turning to `COc1ccc(CC(=O)NC(N/C(=N/C#N)Nc2cccc3cnccc23)C(C)(C)C)cc1OC` (configuration not stated), the IC50 in assay [1] is 251 nM; in assay [2] it was 31.6 nM.

For `COc1ccc(CC(=O)NC(N/C(=N/C#N)Nc2cccnc2C)C(C)(C)C)cc1OC` (configuration not stated), the results for the IC50 in assay [1] and in assay [2] were 251 nM and 158 nM, respectively.

As to `COc1ncccc1NC(=NC#N)NC(NC(=O)c1ccc(Cl)cc1)C(C)(Cl)Cl` (configuration not stated), the IC50 in assay [1] is 63.1 nM; in assay [2] it was 50.1 nM.

`CCCCCC(=O)NC(N=C(NC#N)Nc1ccccc1C)C(C)(C)C` (configuration not stated): the IC50 in assay [1] is 794 nM; in assay [2], 31.6 nM.

In the case of `COc1ccc(CC(=O)NC(N=C(NC#N)Nc2ccc(C)cc2)C(C)(C)C)cc1OC` (configuration not stated), the IC50 in assay [1] was 2000 nM; in assay [2] it was 20 nM.

Consider `COc1ccc(CC(=O)NC(N/C(=N/C#N)Nc2cccc3cccnc23)C(C)(C)C)cc1OC` (configuration not stated), for which the 50% inhibitory concentration (IC50) is 1580 nM in assay [1] and 158 nM in assay [2].

`COc1ccc(N/C(=N\C#N)NC(NC(=O)Cc2ccc(OC)c(OC)c2)C(C)(C)C)c(OC)n1` (configuration not stated): the IC50 in assay [1] is 31.6 nM; in assay [2] it was 12.6 nM.

In the case of `COc1ccc(CCCC(=O)NC(N/C(=N/C#N)Nc2cccnc2C)C(C)(C)C)cc1` (configuration not stated), the IC50 in assay [1] is 50.1 nM; in assay [2] it was 100 nM.

Turning to `COc1ccc(CC(=O)NC(N=C(NC#N)Nc2ccccc2F)C(C)(C)C)cc1OC` (configuration not stated), the results for the IC50 in assay [1] and in assay [2] were 200 nM and 12.6 nM, respectively.

Consider `COc1ccc(CC(=O)NC(N/C(=N/C#N)Nc2ccc(F)cc2F)C(C)(C)C)cc1OC` (configuration not stated), for which the IC50 in assay [1] was 251 nM; in assay [2] it was 10 nM.

As to `COc1ccc(CC(=O)NC(N=C(NC#N)Nc2cccc(F)c2)C(C)(C)C)cc1OC` (configuration not stated), the IC50 in assay [1] was 3160 nM; in assay [2] it was 79.4 nM.

Regarding `CSc1ccc(CC(=O)NC(N=C(NC#N)Nc2ccccc2C)C(C)(C)C)cc1` (configuration not stated), the IC50 in assay [1] was 31.6 nM; in assay [2] it was 7.94 nM.

Consider `COc1ccc(CCC(=O)NC(N/C(=N/C#N)Nc2ccccc2C)C(C)(C)C)cc1` (configuration not stated), for which the IC50 in assay [1] was 398 nM; in assay [2], 251 nM.

As to `COc1ccc(CC(=O)NC(N=C(NC#N)Nc2ccc(F)cc2)C(C)(C)C)cc1OC` (configuration not stated), the figures for the half-maximal inhibitory concentration (IC50) in assay [1] and in assay [2] were 316 nM and 20 nM, respectively.

For the compound `COc1ccc(NC(=NC#N)NC(NC(=O)c2ccc(Cl)cc2)C(C)(Cl)Cl)c(OC)n1` (configuration not stated), the IC50 in assay [1] is 50.1 nM; in assay [2], 10 nM.

`COc1ccc(CC(=O)NC(N/C(=N/C#N)Nc2ccccc2C)C(C)(C)C)cc1` (configuration not stated): the half-inhibitory concentration (IC50) is 63.1 nM in assay [1] and 31.6 nM in assay [2].

In the case of `Cc1ccccc1NC(=NC(NC(=O)CCCc1ccccc1)C(C)(C)C)NC#N` (configuration not stated), the IC50 in assay [1] is 79.4 nM; in assay [2], 25.1 nM.

For the compound `CSc1ccc(CC(=O)NC(N=C(NC#N)Nc2cccc3ncccc23)C(C)(C)C)cc1` (configuration not stated), the figures for the IC50 in assay [1] and in assay [2] were 10 nM and 7.94 nM, respectively.

Consider `COc1ccc(CC(=O)NC(N=C(NC#N)NCc2ccccc2Cl)C(C)(C)C)cc1OC` (configuration not stated), for which the IC50 is 631 nM in assay [1] and 200 nM in assay [2].
